Screening data from PubChem BioAssay.
PAFAH1B3 inh: blocks human PAF acetylhydrolase 1B catalytic subunit 3; AID 492972; recombinant PAFAH1B3, FP-rhodamine probe, fluorescence polarization; hit rate 0.28% among 340,000; inhibition, % at 3.39 µM;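 active = inhibition above the screen-wide average of all tested compounds plus 3 SD, cut at about 25% in these data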;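 also: 0% = enzyme with DMSO only and 100% = wells lacking PAFAH1B3 protein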
Target sequence (Q15102 whole entry, looked up): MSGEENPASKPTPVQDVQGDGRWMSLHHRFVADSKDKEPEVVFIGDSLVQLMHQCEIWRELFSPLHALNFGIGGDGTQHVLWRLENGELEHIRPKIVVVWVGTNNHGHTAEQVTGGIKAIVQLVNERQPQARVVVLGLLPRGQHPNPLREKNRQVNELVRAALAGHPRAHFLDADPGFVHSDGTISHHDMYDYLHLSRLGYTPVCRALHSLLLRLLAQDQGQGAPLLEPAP
PAFAH1B2 inh: inhibitors of human PAFAH1B2; recombinant PAFAH1B2, FP-rhodamine activity probe, fluorescence polarization; hit rate 1.2% among 340,000; inhibition, % at 3.39 µM;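 active = inhibition above the mean of all tested compounds plus 3 SD, cut at about 24% in these data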;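 also: 0% = enzyme with DMSO and 100% = wells lacking PAFAH1B2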
Target sequence (P68402 whole entry, looked up): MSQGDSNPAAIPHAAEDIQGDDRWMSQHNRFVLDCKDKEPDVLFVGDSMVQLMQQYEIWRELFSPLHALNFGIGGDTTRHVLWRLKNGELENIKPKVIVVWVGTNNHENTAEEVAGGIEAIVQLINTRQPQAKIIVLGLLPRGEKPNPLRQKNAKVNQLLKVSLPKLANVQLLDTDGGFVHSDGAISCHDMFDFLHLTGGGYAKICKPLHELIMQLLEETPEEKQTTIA
pPAFAH inh: pPAFAH (human) enzyme inhibition. inhibition, % at 3.39 µM. hit rate 1.5% among 330,000. recombinant pPAFAH, FP-rhodamine probe fluorescence polarization. AID 463082. Q13093;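 active = inhibition above the mean inhibition across the screen plus 3 SD, cut at about 25% in these data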;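 also: inhibitors block binding of the rhodamine activity-based probe so polarization drops; 0% = enzyme with DMSO and 100% = wells lacking pPAFAH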
ARFGAP1 inhibitor: inhibits rat ARF GTPase activating protein 1 | Q62848 | Arfgap1-stimulated ARF1 GTP hydrolysis, GDP FP detection | inhibition, % at 16.5 µM | hit rate 0.26% among 360,000 | AID 651572;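 active = inhibition above a per-plate limit, mean inhibition of low control wells plus 3 SD, cut at about 25% in these data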;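 also: 0% = DMSO wells with enzyme and 100% = wells lacking Arfgap1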
Target sequence (Q62848 1-136 limits assumed): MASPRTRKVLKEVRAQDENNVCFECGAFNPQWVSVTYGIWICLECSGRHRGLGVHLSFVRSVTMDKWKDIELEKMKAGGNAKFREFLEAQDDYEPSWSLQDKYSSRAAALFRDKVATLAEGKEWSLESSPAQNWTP
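Material – truncated rat Arfgap1 GAP domain · Buffer or medium – HEPES-based buffer, pH 7.5 · Reagent – human ARF1(Δ1-17)-GTP substrate · Dosing – 16.5 µM single point, 1.26% DMSO · Schedule – GTP hydrolysis reaction 2 h at 25 °C · Technique – GDP detection by fluorescence polarization · Benchmarks – No-Arfgap1 wells (100%) versus DMSO full-reaction wells (0%) · Repeats – single replicate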
PAFAH2 FP inh: PAFAH2 (human) inhibition | hit rate 0.99% among 340,000 | recombinant PAFAH2, FP-rhodamine activity probe, fluorescence polarization | inhibition, % at 3.39 µM | AID 492956 | Q99487;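 active = inhibition above the mean over all tested compounds plus 3 SD, cut at about 30% in these data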;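 also: inhibitors block probe labeling of enzyme so polarization drops; 0% = enzyme with DMSO and 100% = wells lacking PAFAH2 protein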
ASAP1 GAP inh: ASAP1 ArfGAP inhibition; Q9ULH1; inhibition, % at 16.5 µM; AID 624377; ASAP1-stimulated ARF1 GTP hydrolysis, GDP FP detection; hit rate 0.19% among 360,000; in the data active = inhibition above about 25%;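 also: 0% = vehicle with enzyme and substrate and 100% = no enzyme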
PAFAH1B3 conf FP: PAFAH1B3 (human) inhibition, confirmed | shares compounds with PAFAH1B3 inh | recombinant PAFAH1B3, FP-Rh activity-based probe, fluorescence polarization | inhibition, % at 3.39 µM | hit rate 30% among 390;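 active = average inhibition over triplicate runs above the hit cutoff set in the earlier primary screen, cut at about 25% in these data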;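 also: 0% = enzyme with DMSO and 100% = wells lacking PAFAH1B3 protein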
* hit, by the source's call; · = no result shown. This is a sample that favours compounds with a hit; in the whole collection about 2.8% have one here.

SMILES	PAFAH1B3 inh	PAFAH1B2 inh	pPAFAH inh	ARFGAP1 inhibitor	PAFAH2 FP inh	ASAP1 GAP inh	PAFAH1B3 conf FP
O=C1N/C(=C\c2ccc(O)cc2)C(=O)c2ccccc21	33*	10	3	·	3	·	25
COc1cc(NCCCC(C)N)c2ncccc2c1 (centres undefined)	53*	18	·	-6	24	3	7
O=C(NCc1cccnc1)c1csc([C@H]2C[C@H](O)[C@@H](CO)O2)n1	·	·	·	-2	·	5	·
CCc1ccc(NC2=CC(=O)C(=O)c3ccccc32)cc1	59*	9	·	4	18	14	37*
COc1ccc(Cn2c(C)c(CC(=O)Nc3ccc(Oc4cccnc4)c(C)c3)c3ccccc32)cc1	·	·	·	7	·	4	·
CCCN1CCCc2cc(CN)ccc21	30*	1	21	-13	10	-14	16
COc1ccc(NC(=O)CNC(=O)c2nn(-c3ccc(OC)cc3OC)c(=O)c3ccccc23)c(OC)c1	2	-2	4	8	-8	3	·
Cc1ccc(NC(=S)N2CCN(c3ccccn3)CC2)cc1C	9	0	0	3	-7	7	·
COc1ccccc1N(/N=C1\Sc2ccccc2C1=O)C(C)=O	51*	10	11	9	4	13	54*
O=C(O)CN1C(=O)C(=O)N(Cc2cccc(F)c2)C1=O	-5	-1	3	0	1	-6	·
O=C(O)c1ccc(NC2=C(n3nnc4ccccc43)C(=O)c3ccccc3C2=O)cc1	29*	10	1	14	7	9	26*
O=C(O)CCCC(=O)Nc1ccc(Cl)cc1	2	5	1	6	1	12	·
CCCCn1c(NC(=O)CC)c(C#N)c2nc3ccccc3nc21	-6	8	1	0	-10	-8	·
CCOC(=O)c1c(NC(=O)c2ccco2)n(C2CCCCC2)c2nc3ccccc3nc12	59*	20	6	9	16	24	20
CN(O)/C=c1/ccc2c(n1)C(=O)C=CC=2	35*	8	7	3	11	10	45*
O=C(NCc1ccncc1)[C@@H]1CCCN1C(=O)[C@H]1CCCN1C(=O)c1cccc2ccccc12	·	·	·	-1	·	7	·
O=C(COC(=O)c1cc(-c2cccc3ccccc23)nc2ccccc12)NC1CCS(=O)(=O)C1 (centres undefined)	29*	21	15	3	25	-17	14
CC(C)CN(C(=O)COc1ccc2ccc(=O)oc2c1)C1CCS(=O)(=O)C1 (centres undefined)	3	0	-2	12	0	12	·
CCCCCCc1c(O)c2ccccc2[nH]c1=O	7	4	3	-1	7	-8	·
N#CCCN(C(=O)COC(=O)Cc1c[nH]c2ccccc12)c1ccccc1	14	6	8	0	-3	4	·
CCN(CC)c1ccc(/C=N/NC(=O)c2ccc3nc[nH]c3c2)c(O)c1	26*	23	17	·	19	·	22
O=C(N[C@H](C(=O)N1CCC[C@H]1C(=O)NCc1ccccc1)C1CCCCC1)c1ccc(Cl)cc1Cl	·	·	·	13	·	2	·
COc1cc(-c2ccc(N3C(c4ccsc4)=Cc4ccccc4C3CC(C)=O)cc2)cc(OC)c1OC (centres undefined)	·	·	·	3	·	-5	·
CCCCNC1=CC(=O)C(=O)c2ccccc21	25	2	4	4	8	5	·
CNC(=O)c1[nH]nc2c1CCc1cc(OC)ccc1-2	28*	15	0	-1	29	-3	9
SMILES	PAFAH1B3 inh	PAFAH1B2 inh	pPAFAH inh	ARFGAP1 inhibitor	PAFAH2 FP inh	ASAP1 GAP inh	PAFAH1B3 conf FP
COc1ccc(N2Cc3ccccc3/C2=N\C(=O)Nc2ccccc2)cc1	-5	1	-4	10	-6	-1	·
COC(=O)[C@@]12C[C@@H](CC(=O)NCCC(C)C)C(=O)N(Cc3ccccc3)C1=CCC(C)(C)C2	·	·	·	12	·	2	·
CC(C)c1ccc(OCC(=O)NNC(=S)NC(=O)c2ccco2)c(Br)c1	27*	18	9	-5	8	0	9
O=Cc1ccc(O)c2ncccc12	29*	10	·	·	10	·	25
C=C(C)COc1ccc2c(C)c(CC(=O)OC)c(=O)oc2c1C	-2	6	8	·	9	·	·
Cc1oc2c(O)c(O)ccc2c(=O)c1-c1ccccc1	7	9	19	-1	11	-21	·
O=C(CN1CCN(S(=O)(=O)c2ccc(Br)cc2)CC1)N/N=C/c1ccc(Br)s1	3	20	0	3	7	7	·
Cc1[nH]n(-c2ccccc2)c(=O)c1N=Nc1c(O)cc(S(=O)(=O)N(C)C)c2ccccc12	27*	16	22	5	22	13	11
[O-][n+]1c2c(c3c4non(O)c4ccc31)CCCC2	28*	5	24	-3	8	-9	16
COc1ccc(N(/N=C2\Sc3ccccc3C2=O)C(C)=O)cc1	54*	22	·	-14	19	12	60*
C[C@@H]1CN([C@@H](C)CO)C(=O)Cc2cc(NS(=O)(=O)c3cn(C)cn3)ccc2O[C@@H]1CN(C)C(=O)Nc1ccccc1	26*	3	6	4	-4	10	10
O=C1C(Cl)=C(Nc2ccc3cn[nH]c3c2)C(=O)c2ccccc21	38*	15	11	10	19	5	27*
CC(=O)N(Cc1ccc(F)cc1)C1=C(NCc2ccccc2)C(=O)c2ccccc2C1=O	42*	11	·	·	8	·	25
Cc1nc(S/C(=C\c2ccc(-c3ccc(C(=O)O)c(Cl)c3)o2)C(=O)O)n[nH]1	42*	15	·	-15	29	-8	27*
COc1ccc(-c2ccc(C(=O)NCC3CCOCC3)c3occc23)c(C)c1	·	·	·	4	·	-3	·
CC(=O)C1=CCC(c2ccc(F)cc2)N(S(=O)(=O)c2ccc(C)cc2)C1 (centres undefined)	·	·	·	0	·	4	·
O=C1C=C(N(CCO)Cc2ccccc2)c2ccccc2C1=O	44*	10	·	·	20	·	29*
Cn1c2ccccc2c(=O)c2ccc(C#Cc3ccc(N)cc3)cc21	35*	2	24	17	-13	17	17
Cc1ccc(S(=O)(=O)NCC2CCN(C(=O)C(=O)c3cc4ccccc4o3)CC2)cc1	·	·	·	-6	·	7	·
COc1ccc(O)c(C(=O)c2cnn(C(=O)c3cccc(S(=O)(=O)N(C)C)c3)c2)c1	4	7	1	6	0	2	·
O=C1C(Cl)=C(N2CCC(C(=O)O)CC2)C(=O)c2ccccc21	41*	23	13	·	21	·	32*
O=C(Cn1c(=S)[nH]c2ccccc2c1=O)N1CCN(c2ccccc2)CC1	26*	-14	7	-19	-25	1	11
Oc1ccc(Cl)cc1CNc1cccc2cccnc12	28*	17	21	-5	-3	10	6
